In the library only some 2.1% were active in any assay of this set; here they are far more common.
F508del corr = F508del CFTR correction, initial screen, CFBE line, single point | CFBE cells, YFP halide quenching; stimulated with forskolin plus potentiator P3; % fluorescence drop versus neutral controls | activity (quench increase), % at 7.58 µM | 0.36% of 350,000 active | AID 720511, 2013;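 active means mean added fluorescence quench of at least 8% versus neutral control, with both replicates also reaching 8%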;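 further: cells transiently co-express mutant CFTR-F508del with the halide-sensitive YFP; corrector assay measuring rescue of mutant channel to the surface after 24 h compound exposure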
MC4R ag barr = MC4R agonists recruiting beta-arrestin, primary screen, cell-based, luminescence, agonist arm of biased-ligand search; Melanocortin receptor 4 (Homo sapiens), P32245; U2OS MC4R beta-arrestin complementation; percent of melanotan II response, DMSO zero; activation, % at 8.9 µM; 0.98% of 360,000 active;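 active means activation above a per-plate cutoff, the mean activation of sample wells on that plate plus 3 SD, cut at about 8% in these data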
Target sequence (P32245 whole entry, looked up): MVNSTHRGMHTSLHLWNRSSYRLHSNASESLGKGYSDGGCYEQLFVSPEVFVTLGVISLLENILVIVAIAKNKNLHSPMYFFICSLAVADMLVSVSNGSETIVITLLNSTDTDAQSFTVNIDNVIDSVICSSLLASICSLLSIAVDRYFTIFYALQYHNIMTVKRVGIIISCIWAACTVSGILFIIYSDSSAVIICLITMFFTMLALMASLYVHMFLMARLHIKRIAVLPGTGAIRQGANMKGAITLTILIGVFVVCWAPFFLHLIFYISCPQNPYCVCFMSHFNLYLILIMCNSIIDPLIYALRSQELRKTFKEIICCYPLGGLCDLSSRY
SMARCA2 act = SMARCA2 (BRM) function activators, primary screen, cell-based, luminescence, high throughput. MG213 cells, MMTV-luciferase reporter, dexamethasone, overnight. activation, % at 9.1 µM. 1% of 370,000 active. AID 652017, 2013; in the data active means activation above about 7.8%
MC4R antag cAMP = MC4R antagonists of cAMP signaling, primary screen, cell-based, TR-FRET, antagonist arm of biased-ligand search; Melanocortin receptor 4 (Homo sapiens), P32245; AID 540295, 2011; inhibition, % at 6.5 µM; 0.48% of 360,000 active; MC4R-expressing cells, MTII-stimulated cAMP, LANCE TR-FRET;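 active means inhibition above its plate's cutoff, the mean of tested wells on that plate plus 3 SD, cut at about 29% in these data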
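Test system: U2OS cells stably expressing human melanocortin 4 receptor (MC4R); also added: Melanotan II challenge; compound: 6.5 µM single dose; timing: 30-min compound preincubation, 1-h Melanotan II challenge, 1-h detection, room temperature; signal: Eu-cAMP/anti-cAMP TR-FRET, emission 671 nm; repeats: one well per compound, no replicates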
SMARCA2 act conf = SMARCA2 (BRM) function activators, confirmation, cell-based, luminescence, triplicate. 30% of 3,500 active. MG213 cells, MMTV-luciferase with dexamethasone, overnight; MG213 cells expressing E1A, Rb sequestered; DMSO wells 0%, reference activator 100%. AID 652260, 2013. shares compounds with SMARCA2 act. activation, % at 9.1 µM;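 active means activation above its plate's cutoff, the mean activation of tested wells plus 3 SD, cut at about 7.9% in these data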
VP16 Luc act = GAL4-VP16 luciferase reporter activation, counter-screen for SMARCA2 (BRM) activator project, cell-based, pG5luc, luminescence, high throughput; shares compounds with SMARCA2 act; HEK293 GAL4-VP16 pG5luc reporter; scaled: DMSO wells 0%, SAHA wells 100%; activation, % at 9.1 µM; 41% of 3,500 active; AID 686939, 2013;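 active means activation above the solvent-only control well mean plus 3 SD, averaged across control plates, cut at about 5.2% in these data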
Of the large screens only hits and unclear results are named; the others gave an inactive call (follow-up assays come after a bar, where shown).

CCOc1ccc2nc(SCC#N)c(C#N)cc2c1	SMARCA2 act 8.8 (no result: F508del corr) | SMARCA2 act conf 7.8 | VP16 Luc act 6.6
CCN1CCN(c2ccc(S(=O)(=O)N3CCOCC3)cc2NC(=O)c2cccc([N+](=O)[O-])c2)CC1	none
N#C[C@H]1[C@@H](c2ccccc2-c2cccc(F)c2)[C@@H](CO)N1C(=O)c1cccnc1	none (no result: MC4R ag barr, SMARCA2 act, MC4R antag cAMP)
CCCNC(=O)C[C@@H]1C[C@H]2c3cc(NS(C)(=O)=O)ccc3O[C@H]2[C@@H](CO)O1	none (no result: MC4R ag barr, SMARCA2 act, MC4R antag cAMP)
Fc1ccccc1-c1nc(-c2ccc(Cl)cc2)no1	SMARCA2 act 8.0 (no result: F508del corr) | SMARCA2 act conf 13 | VP16 Luc act 9.7
CN1C(=O)c2cc(NC(=O)NC3CCCC3)ccc2OC[C@@H]2O[C@H](CC(=O)O)CC[C@H]21	none (no result: MC4R ag barr, SMARCA2 act, MC4R antag cAMP)
Cn1/c(=N/NC(=O)c2ccccc2F)sc2ccccc21	SMARCA2 act 8.0 | SMARCA2 act conf inactive | VP16 Luc act 8.2
C[C@H]1CN([C@@H](C)CO)C(=O)c2cc(C#Cc3ccccc3F)cnc2O[C@@H]1CN(C)C(=O)C1CCCCC1	none (no result: MC4R ag barr, SMARCA2 act, MC4R antag cAMP)
C[C@@H]1CN([C@H](C)CO)C(=O)c2cc(NC(=O)Cn3cnnn3)ccc2O[C@H]1CN(C)C(=O)Nc1ccc(C(F)(F)F)cc1	none (no result: MC4R ag barr, SMARCA2 act, MC4R antag cAMP)
CCc1ccccc1N=Nc1c(N)[nH]n(-c2ccccc2)c1=O	SMARCA2 act 10 (no result: F508del corr, MC4R ag barr, MC4R antag cAMP) | SMARCA2 act conf 8.1 | VP16 Luc act 6.0
CCC(=O)Nc1ccc(N2CCC(C)CC2)cc1	SMARCA2 act 9.6 (no result: F508del corr) | SMARCA2 act conf inactive | VP16 Luc act inactive
CS(=O)(=O)Nc1ccc2c(c1)[C@H]1C[C@@H](CC(=O)NCc3ccccc3F)O[C@@H](CO)[C@H]1O2	none (no result: MC4R ag barr, SMARCA2 act, MC4R antag cAMP)
O=C(N/N=C\c1ccccn1)c1ccccc1O	SMARCA2 act 13.3 | SMARCA2 act conf inactive | VP16 Luc act 11.2
Cc1cccc(C(=O)OCC(=O)NCC2CCCO2)c1O (configuration not stated)	SMARCA2 act 9.2 | SMARCA2 act conf inactive | VP16 Luc act inactive
COC(=O)C[C@@H]1CC[C@@H]2[C@H](COc3ccc(NC(=O)c4cscn4)cc3C(=O)N2C)O1	none (no result: MC4R ag barr, SMARCA2 act, MC4R antag cAMP)
CC1CCN(S(=O)(=O)c2ccc(Cl)cc2Br)CC1	none (no result: F508del corr)
Cc1ccc(N=C2NC(=O)CC(C(=O)Nc3ccc4c(c3)OCO4)S2)cc1 (configuration not stated)	none
Oc1cc(Nc2ccccc2)cc2cccnc12	none
CCOc1ccc(/C=C/C(=O)c2ccccc2)cc1	SMARCA2 act 9.9 | SMARCA2 act conf inactive | VP16 Luc act 12
COc1ccc(OCCSc2nc(N)cc(N)n2)cc1	SMARCA2 act 11.2 (no result: F508del corr) | SMARCA2 act conf 8.6 | VP16 Luc act 8.5
Cc1ccc2nc(-c3ccc(NC(=O)COC(=O)c4cncc(Br)c4)cc3)sc2c1	none (no result: F508del corr)
CCN(CC)CCNC(=O)c1ccc(NCN2C(=O)NC(c3ccccc3)(c3ccccc3)C2=O)cc1	SMARCA2 act 8.0 (no result: MC4R ag barr, MC4R antag cAMP) | SMARCA2 act conf inactive | VP16 Luc act inactive
COC(=O)c1ccccc1NC(=O)N1CCN(c2ccc(OC)cc2)CC1	none
O=c1cc(-c2ccccc2)nc2cc(-c3ccc(F)cc3)[nH]n12	none
Cc1cccc(NC(=O)CCc2ccccc2)c1	SMARCA2 act 9.2 | SMARCA2 act conf inactive | VP16 Luc act inactive
COc1ccc(Cc2c(-c3ccccc3)nc3ccc(C)cn23)c(C)c1	SMARCA2 act 9.2 (no result: MC4R ag barr, MC4R antag cAMP) | SMARCA2 act conf inactive | VP16 Luc act inactive
COCCNC(=O)/C(C#N)=C/C=C/c1ccccc1[N+](=O)[O-]	SMARCA2 act 12.2 | SMARCA2 act conf 17.9 | VP16 Luc act inactive
COc1ccc(C2CC(c3ccc(OC)c(OC)c3)=NN2C(=O)c2ccccc2)cc1 (configuration not stated)	SMARCA2 act 13 | SMARCA2 act conf 13 | VP16 Luc act inactive
CC(C)(C)OC(=O)N/N=C/c1ccc(Br)cc1	SMARCA2 act 8.2 | SMARCA2 act conf 8.3 | VP16 Luc act 10
Nc1[nH]n(-c2ccccc2)c(=O)c1N=Nc1ccccc1	none
N#Cc1nc(-c2ccc(Cl)cc2)oc1NCc1ccco1	none (no result: F508del corr)
C[C@@H]1CN([C@@H](C)CO)C(=O)c2cc(C#CC(C)(C)O)cnc2O[C@H]1CN(C)Cc1cncnc1	none (no result: MC4R ag barr, SMARCA2 act, MC4R antag cAMP)
CNc1nnc(-c2cc3cc(Cl)ccc3oc2=O)s1	SMARCA2 act 9.7 (no result: F508del corr) | SMARCA2 act conf 10.4 | VP16 Luc act 11.2
Clc1ccc(/C=N/Nc2nc(Cl)nc3ccccc23)cc1	SMARCA2 act 11.9 (no result: F508del corr) | SMARCA2 act conf inactive | VP16 Luc act inactive
OCCCN=c1cc(-c2ccccc2)oc2ccc(Cl)cc12	SMARCA2 act 12 (no result: F508del corr) | SMARCA2 act conf 37 | VP16 Luc act 6.3
O=C(c1ccccc1)N1CC(=O)N2[C@H](CO)[C@@H](c3ccc(C#CC4CC4)cc3)[C@H]2C1	none (no result: MC4R ag barr, SMARCA2 act, MC4R antag cAMP)
CCC(=O)Nc1ccc2c(c1)OC[C@@H](C)N(Cc1cncnc1)C[C@H](C)[C@H](OC)CN(C)C2=O	none (no result: MC4R ag barr, SMARCA2 act, MC4R antag cAMP)
N/C(=N\OC(=O)c1ccc(Cl)cc1Cl)c1ccncc1	SMARCA2 act 11.6 | SMARCA2 act conf 10.6 | VP16 Luc act 20.3
COc1ccc(-c2csc(N(C)C(=O)c3ccco3)n2)cc1	SMARCA2 act 8.0 | SMARCA2 act conf inactive | VP16 Luc act 7.9
CCOC(=O)N1CCC(=NNC(=O)c2ccc(O)cc2)CC1	none (no result: F508del corr)
CCOC(=O)CSc1cccc2cccnc12	SMARCA2 act 9.4 (no result: F508del corr) | SMARCA2 act conf inactive | VP16 Luc act inactive
Nc1cc(N)nc(SCc2ccccc2)n1	none (no result: F508del corr)
COc1ccc(OC)c2nc3c(C(=O)NCCN(C)C)cccc3nc12	SMARCA2 act 20.9 | SMARCA2 act conf 51.6 | VP16 Luc act inactive
CCOC(=O)c1ccc(-n2c(CN3CCN(CCO)CC3)nc3ccc([N+](=O)[O-])cc3c2=O)cc1	SMARCA2 act 9.5 | SMARCA2 act conf 9.8 | VP16 Luc act inactive
C[C@@H]1CN([C@@H](C)CO)C(=O)c2cc(NC(=O)NC3CCCCC3)ccc2O[C@@H](C)CCCCO[C@H]1CN(C)S(=O)(=O)c1ccc(F)cc1	none (no result: MC4R ag barr, SMARCA2 act, MC4R antag cAMP)
Cc1cc(C)nc(Nc2nc(=O)c3ccccc3s2)n1	SMARCA2 act 8.8 (no result: F508del corr) | SMARCA2 act conf inactive | VP16 Luc act 14.2
c1ccc(CN2CCC(Nc3nc(-c4cccnc4)nc4ccccc34)CC2)cc1	SMARCA2 act 8.5 | SMARCA2 act conf 19 | VP16 Luc act inactive
Cc1cc(C)n(-c2nnc(NC(C)(C)C)nn2)n1	none (no result: F508del corr)
Cc1noc(C)c1S(=O)(=O)Nc1ccc2c(c1)CC(=O)N([C@H](C)CO)C[C@@H](C)[C@@H](CN(C)C(=O)Nc1ccccc1)O2	none (no result: MC4R ag barr, SMARCA2 act, MC4R antag cAMP)
